# Reference: publication PMC12495087 (ESMO Open, 2025)
# Assay: phase I study BOS172738-01: safety and tolerability
# Format: in vivo, human
# How it was run: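 Patients received at least one dose of oral drug given once daily in 28-day cycles. Part A escalated 10–150 mg, by accelerated titration (dose doubling) and then 3+3 Fibonacci steps; part B used 75 mg. AEs were graded by CTCAE v4.03 from first dose to 31 days after last dose. DLTs counted in cycle 1. Missing causality was scored as related and missing grade as grade 3.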
# [1] = any causality and grade, overall n = 117
# [2] = overall total, n = 117, listed as BOS
# [3] = part A, all dose levels, n = 67
smiles,measurement,setting,value
COc1cc2cc(-c3ccc(CC(=O)Nc4cc(C(C)(C)C(F)(F)F)no4)cn3)cnc2cc1OC [BOS172738],grade ≥3 TEAE of either hypertension or liver enzyme elevations,BOS172738-treated patients,2%
same,Any TEAE,"all pooled 75 mg, n = 70",70 (100) n (%)
same,Any TEAE leading to BOS discontinuation,"all pooled 75 mg, n = 70",13 (19) n (%)
same,Any TEAE leading to BOS dose interruption,"all pooled 75 mg, n = 70",46 (66) n (%)
same,Any TEAE leading to BOS dose reduction,"all pooled 75 mg, n = 70",14 (20) n (%)
same,Any TEAE leading to study discontinuation,"all pooled 75 mg, n = 70",9 (13) n (%)
same,Any TEAE related to BOS leading to BOS discontinuation,"all pooled 75 mg, n = 70",6 (9) n (%)
same,Any TEAE related to BOS leading to study discontinuation,"all pooled 75 mg, n = 70",2 (3) n (%)
same,Any TEAE resulting in death,"all pooled 75 mg, n = 70",3 (4) n (%)
same,"Any TEAE, grade ≥3","all pooled 75 mg, n = 70",57 (81) n (%)
same,Serious TEAEs related to BOS,"all pooled 75 mg, n = 70",4 (6) n (%)
same,"Serious TEAEs, any","all pooled 75 mg, n = 70",35 (50) n (%)
same,"TEAE related to BOS, CTCAE grade ≥3: Anemia","all pooled 75 mg, n = 70",4 (6) n (%)
same,"TEAE related to BOS, CTCAE grade ≥3: Asthenia","all pooled 75 mg, n = 70",1 (1) n (%)
same,"TEAE related to BOS, CTCAE grade ≥3: Blood creatinine phosphokinase increased","all pooled 75 mg, n = 70",14 (20) n (%)
same,"TEAE related to BOS, CTCAE grade ≥3: Diarrhea","all pooled 75 mg, n = 70",1 (1) n (%)
same,"TEAE related to BOS, CTCAE grade ≥3: Hypophosphatemia","all pooled 75 mg, n = 70",4 (6) n (%)
same,"TEAE related to BOS, CTCAE grade ≥3: Lymphopenia","all pooled 75 mg, n = 70",2 (3) n (%)
same,"TEAE related to BOS, CTCAE grade ≥3: Muscular weakness","all pooled 75 mg, n = 70",1 (1) n (%)
same,"TEAE related to BOS, CTCAE grade ≥3: Myositis","all pooled 75 mg, n = 70",0 n (%)
same,"TEAE related to BOS, CTCAE grade ≥3: Neutropenia","all pooled 75 mg, n = 70",2 (3) n (%)
same,"TEAE related to BOS, CTCAE grade ≥3: Neutrophil count decreased","all pooled 75 mg, n = 70",9 (13) n (%)
same,"TEAE related to BOS, any","all pooled 75 mg, n = 70",57 (81) n (%)
same,"TEAE related to BOS, grade ≥3","all pooled 75 mg, n = 70",34 (49) n (%)
same,TEAE: anemia,[1],46 (39%) n (%)
same,TEAE: aspartate aminotransferase increased,[1],48 (41%) n (%)
same,TEAE: blood creatine phosphokinase increased,[1],72 (62%) n (%)
same,TEAE: constipation,[1],30 (26%) n (%)
same,TEAE: diarrhea,[1],41 (35%) n (%)
same,TEAE: dyspnea,[1],34 (29%) n (%)
same,TEAE: facial edema,[1],31 (26%) n (%)
same,TEAE: fatigue,[1],33 (28%) n (%)
same,TEAE: hypophosphatemia,[1],31 (26%) n (%)
same,treatment discontinued due to TEAEs,"final data cut-off, 117 patients",20%
same,myositis leading to dose interruption,in total,6%
same,severity of BOS172738-related TEAEs,in vivo,mostly grade 1-2
same,TEAE resulting in death: dyspnea,overall,2%
same,patients discontinued from the study due to BOS172738-related TEAEs,overall,4%
same,deaths considered related to BOS172738,overall n = 117,None
same,serious TEAE related to BOS172738: muscular weakness,overall n = 117,3 (3%) n (%)
same,serious TEAE related to BOS172738: myositis,overall n = 117,2 (2%) n (%)
same,serious TEAE: anemia,overall n = 117,4 (3%) n (%)
same,serious TEAE: dyspnea,overall n = 117,8 (7%) n (%)
same,serious TEAE: pneumonia,overall n = 117,7 (6%) n (%)
same,Any TEAE,"overall total, n = 117",117 (100) n (%)
same,Any TEAE leading to BOS discontinuation,"overall total, n = 117",30 (26%) n (%)
same,Any TEAE leading to BOS dose interruption,"overall total, n = 117",78 (67%) n (%)
same,Any TEAE leading to study discontinuation,"overall total, n = 117",18 (15) n (%)
same,Any TEAE related to BOS leading to BOS discontinuation,"overall total, n = 117",16 (14%) n (%)
same,Any TEAE related to BOS leading to study discontinuation,"overall total, n = 117",5 (4) n (%)
same,Any TEAE resulting in death,"overall total, n = 117",11 (9%) n (%)
same,"Any TEAE, grade ≥3","overall total, n = 117",98 (84%) n (%)
same,Serious TEAEs related to BOS,"overall total, n = 117",16 (14%) n (%)
same,"Serious TEAEs, any","overall total, n = 117",67 (57%) n (%)
same,"TEAE related to BOS, CTCAE grade ≥3: Anemia","overall total, n = 117",10 (9%) n (%)
same,"TEAE related to BOS, CTCAE grade ≥3: Asthenia","overall total, n = 117",2 (2) n (%)
same,"TEAE related to BOS, CTCAE grade ≥3: Blood creatinine phosphokinase increased","overall total, n = 117",29 (25%) n (%)
same,"TEAE related to BOS, CTCAE grade ≥3: Diarrhea","overall total, n = 117",3 (3) n (%)
same,"TEAE related to BOS, CTCAE grade ≥3: Hypophosphatemia","overall total, n = 117",6 (5) n (%)
same,"TEAE related to BOS, CTCAE grade ≥3: Lymphopenia","overall total, n = 117",3 (3) n (%)
same,"TEAE related to BOS, CTCAE grade ≥3: Muscular weakness","overall total, n = 117",3 (3) n (%)
same,"TEAE related to BOS, CTCAE grade ≥3: Myositis","overall total, n = 117",2 (2) n (%)
same,"TEAE related to BOS, CTCAE grade ≥3: Neutropenia","overall total, n = 117",4 (3) n (%)
same,"TEAE related to BOS, CTCAE grade ≥3: Neutrophil count decreased","overall total, n = 117",12 (10%) n (%)
same,"TEAE related to BOS, any","overall total, n = 117",99 (85%) n (%)
same,"TEAE related to BOS, grade ≥3","overall total, n = 117",63 (54%) n (%)
same,Any TEAE leading to BOS discontinuation,[2],30 (26) n (%)
same,Any TEAE leading to BOS dose interruption,[2],78 (67) n (%)
same,Any TEAE leading to BOS dose reduction,[2],29 (25) n (%)
same,Any TEAE related to BOS leading to BOS discontinuation,[2],16 (14) n (%)
same,Any TEAE resulting in death,[2],11 (9) n (%)
same,"Any TEAE, grade ≥3",[2],98 (84) n (%)
same,"Serious TEAEs, any",[2],67 (57) n (%)
same,"TEAE related to BOS, CTCAE grade ≥3: Anemia",[2],10 (9) n (%)
same,"TEAE related to BOS, CTCAE grade ≥3: Blood creatinine phosphokinase increased",[2],29 (25) n (%)
same,"TEAE related to BOS, CTCAE grade ≥3: Neutrophil count decreased",[2],12 (10) n (%)
same,"TEAE related to BOS, any",[2],99 (85) n (%)
same,"TEAE related to BOS, grade ≥3",[2],63 (54) n (%)
same,DLT event (one patient),"part A, 75 mg cohort",blood creatine phosphokinase increased
same,DLT event (one patient),"part A, 100 mg cohort",muscle weakness and blood creatine phosphokinase increased
same,DLT event (one patient),"part A, 150 mg cohort",capillary leak syndrome
same,maximum tolerated dose (MTD),"part A, 10-150 mg orally once daily",not reached
same,patients with dose-limiting toxicities,"part A, 10-150 mg orally once daily, cycle 1",three
same,Any TEAE,[3],67 (100) n (%)
same,Any TEAE leading to BOS discontinuation,[3],23 (34) n (%)
same,Any TEAE leading to BOS dose interruption,[3],45 (67) n (%)
same,Any TEAE leading to BOS dose reduction,[3],19 (28) n (%)
same,Any TEAE leading to study discontinuation,[3],11 (16) n (%)
same,Any TEAE related to BOS leading to BOS discontinuation,[3],14 (21) n (%)
same,Any TEAE related to BOS leading to study discontinuation,[3],4 (6) n (%)
same,Any TEAE resulting in death,[3],9 (13) n (%)
same,"Any TEAE, grade ≥3",[3],57 (85) n (%)
same,Serious TEAEs related to BOS,[3],12 (18) n (%)
same,"Serious TEAEs, any",[3],39 (58) n (%)
same,"TEAE related to BOS, CTCAE grade ≥3: Anemia",[3],7 (10) n (%)
same,"TEAE related to BOS, CTCAE grade ≥3: Asthenia",[3],2 (3) n (%)
same,"TEAE related to BOS, CTCAE grade ≥3: Blood creatinine phosphokinase increased",[3],19 (28) n (%)
same,"TEAE related to BOS, CTCAE grade ≥3: Diarrhea",[3],3 (4) n (%)
same,"TEAE related to BOS, CTCAE grade ≥3: Hypophosphatemia",[3],3 (4) n (%)
same,"TEAE related to BOS, CTCAE grade ≥3: Lymphopenia",[3],1 (1) n (%)
same,"TEAE related to BOS, CTCAE grade ≥3: Muscular weakness",[3],3 (4) n (%)
same,"TEAE related to BOS, CTCAE grade ≥3: Myositis",[3],2 (3) n (%)
same,"TEAE related to BOS, CTCAE grade ≥3: Neutropenia",[3],4 (6) n (%)
same,"TEAE related to BOS, CTCAE grade ≥3: Neutrophil count decreased",[3],5 (7) n (%)
